Results published in ChEMBL document CHEMBL4028911, “Discovery of a Small-Molecule Bromodomain-Containing Protein 4 (BRD4) Inhibitor That Induces AMP-Activated Protein Kinase-Modulated Autophagy-Associated Cell Death in Breast Cancer” (J Med Chem, 2017).
Activity calls are given as the source filed them. The rule behind the calls is not given here.

Columns and labels:
[1] = tested on: MCF7; assay: Induction of autophagy in human MCF7 cells assessed as reduction in cell viability at 1.5 uM administered at 1 hr post […] addition by MTT assay; type: functional, cell-based
In short: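 MCF-7 cells pretreated with 3-MA (1 mM) for 1 h, then given 1.5 µM. Viability read by MTT: 4 h incubation with MTT, formazan dissolved in DMSO, absorbance at 570 nm.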

[2] = tested on: Mus musculus; assay: Induction of cleavage of caspase-3 in BALB/c mouse xenografted with human MDA-MB-231 cells at 100 mg/kg, ig administered once a day for 27 days by Western blot analysis; type: functional, organism-based
In short: (§1)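 Female BALB/c nude mice (6-8 weeks) given 5×10^6 MCF-7 or MDA-MB-231 cells subcutaneously. At 100 mm3 tumours, dosed intragastrically once daily (25, 50, 100 mg/kg, or vehicle) for 24 or 27 days. Excised tumours lysed and probed by western blot for caspase-3 cleavage.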

[3] = tested on: MDA-MB-231; assay: Induction of autophagy in human MDA-MB-231 cells assessed as downregulation of p62/SQSTM1 expression at 3 uM measured up to 36 hrs by Western blot analysis; type: functional, cell-based
In short: (§2)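 MCF-7 (1.5 µM) or MDA-MB-231 (3 µM) cells treated for indicated times. Adherent and floating cells lysed in RIPA with 1 mM PMSF, 4°C for 1 h. Equal protein run on 10-15% SDS-PAGE, transferred to PVDF, blocked with milk or BSA, probed with primary then HRP secondary antibodies, ECL detection; β-actin as loading control.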

[4] = tested on: Mus musculus; assay: In vivo inhibition of c-Myc expression in BALB/c mouse xenografted with human MDA-MB-231 cells at 100 mg/kg, ig administered once a day for 27 days by Western blot analysis; type: functional, organism-based
In short: (§3)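 Tumor tissues excised from MCF-7 or MDA-MB-231 xenograft mice were lysed and analysed by western blot for BRD4, c-Myc, LC3 and cleaved caspase-3.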

[5] = target: T1, Bromodomain-containing protein 4 (Homo sapiens, UniProt O60885); assay: Inhibition of BRD4 in human MCF7 cells assessed as reduction in FIP200 protein expression at 1.5 uM up to 36 hrs by Western blot analysis; type: cell-based
In short: (§4)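 MCF-7 (1.5 μM) or MDA-MB-231 (3 μM) cells treated for indicated times. Adherent and floating cells lysed in RIPA with 1 mM PMSF. Equal protein run on 10-15% SDS-PAGE, blotted to PVDF, blocked in milk or BSA, HRP/ECL detection. β-actin loading control.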

[6] = tested on: MDA-MB-231; assay: Antiproliferative activity against human MDA-MB-231 cells after 24 hrs by MTT assay; type: functional, cell-based; details: MDA-MB-231, 24 h
[7] = target: T1, Bromodomain-containing protein 4; assay: Inhibition of BRD4 in human MCF7 cells assessed as induction of AMPKalpha phosphorylation at thr172 at 1.5 uM measured up to 36 hrs by Western blot analysis; type: cell-based; in short: as §4
[8] = tested on: MCF7; assay: Effect on AKT expression in human MCF7 cells at 1.5 uM measured up to 36 hrs by Western blot analysis; type: ADME, cell-based; details: mcf7, 36 h; in short: as §2
[9] = tested on: MDA-MB-468; assay: Induction of autophagy in human MDA-MB-468 cells assessed as increase in LC3-2 expression expression measured up to 48 hrs by Western blot analysis; type: functional, cell-based
[10] = tested on: MDA-MB-231; assay: Induction of autophagy in human MDA-MB-231 cells assessed as cytoplasmic vacuolization at 3 uM by electron microscopy; type: functional, cell-based
In short: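 MCF-7 (1.5 µM) or MDA-MB-231 (3 µM) cells treated for indicated times. Cytoplasmic vacuoles examined by transmission electron microscopy.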

[11] = target: T1, Bromodomain-containing protein 4; assay: Inhibition of BRD4 in human MCF7 cells assessed as increase in ULK1 phosphorylation at ser317 at 1.5 uM up to 36 hrs by Western blot analysis; type: cell-based; in short: as §4
[12] = target: T1, Bromodomain-containing protein 4; assay: Inhibition of BRD4 in human MDA-MB-231 cells assessed as induction of AMPKalpha phosphorylation at thr172 at 3 uM measured up to 36 hrs by Western blot analysis; type: cell-based; in short: as §4
[13] = tested on: MCF7; assay: Antiproliferative activity against human MCF7 cells after 24 hrs by MTT assay; type: functional, cell-based; details: MCF7, 24 h
[14] = target: T1, Bromodomain-containing protein 4; assay: Inhibition of BRD4 interaction with p53 in human MCF7 cells at 1.5 uM by co-immunoprecipitation assay; type: cell-based
In short: (§5)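 Cells lysed in RIPA buffer (40 mM Tris-HCl pH 7.5, 150 mM NaCl, 0.5% NP-40, 5% glycerol, 10 mM NaF, protease inhibitors). Lysates incubated overnight at 4 °C with BRD4 or p53 antibody plus protein A/G beads, washed 3 times, resolved on 10% SDS-PAGE and blotted for AMPKα or p53.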

[15] = tested on: MDA-MB-231; assay: Antitumor activity against human MDA-MB-231 cells xenografted in nude BALB/c mouse assessed as reduction in tumor weight at 25 to 100 mg/kg, ig administered once a day for […] measured every 3 days relative to control; type: functional, organism-based
In short: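 Female BALB/c nude mice, 6-8 weeks, 20-22 g, injected subcutaneously with 5×10^6 MCF-7 or MDA-MB-231 cells. At 100 mm³ tumor volume (V = L×W²/2), split into four groups: 25, 50 or 100 mg/kg intragastric once daily for 24 or 27 days, or vehicle. Tumor volume and body weight measured every 3 days; tumors excised and weighed at end. MCF-7 n=7, MDA-MB-231 n=6 per group.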

[16] = target: T1, Bromodomain-containing protein 4; assay: Inhibition of BRD4 interaction with AMPK in human MDA-MB-231 cells at 3 uM by co-immunoprecipitation assay; type: cell-based; in short: as §5
[17] = tested on: Mus musculus; assay: In vivo inhibition of c-Myc expression in BALB/c mouse xenografted with human MCF7 cells at 100 mg/kg, ig administered once a day for 24 days by Western blot analysis; type: functional, organism-based; in short: as §3
[18] = tested on: Mus musculus; assay: Induction of cleavage of caspase-3 in BALB/c mouse xenografted with human MCF7 cells at 100 mg/kg, ig administered once a day for 24 days by Western blot analysis; type: functional, organism-based; in short: as §1
[19] = target: T1, Bromodomain-containing protein 4; assay: Inhibition of BRD4 in human MDA-MB-231 cells assessed as downregulation of mTOR phosphorylation at ser244 at 3 uM measured up to 36 hrs by Western blot analysis; type: cell-based; in short: as §4
[20] = tested on: MCF7; assay: Induction of autophagy in human MCF7 cells assessed as downregulation of p62/SQSTM1 expression at 1.5 uM in presence of ATG5 siRNA by Western blot analysis; type: functional, cell-based
[21] = tested on: MCF7; assay: Induction of autophagy in human MCF7 cells assessed as upregulation of beclin1 expression at 1.5 uM measured up to 36 hrs by Western blot analysis; type: functional, cell-based; in short: as §2
[22] = target: T1, Bromodomain-containing protein 4; assay: Inhibition of BRD4 in human MDA-MB-231 cells assessed as increase in ATG13 phosphorylation at ser318 at 3 uM up to 36 hrs by Western blot analysis; type: cell-based; in short: as §4
[23] = species: Homo sapiens; assay: Effect on p53 interaction with AMPK in human MDA-MB-231 cells at 3 uM by co-immunoprecipitation assay; type: cell-based
In short: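 Cells left untreated or treated, then lysed in RIPA (40 mM Tris-HCl pH 7.5, 150 mM NaCl, 0.5% NP-40, protease inhibitors, 5% glycerol, 10 mM NaF). Lysates incubated overnight at 4°C with BRD4 or p53 antibodies plus protein A/G beads, washed 3 times, resolved on 10% SDS-PAGE. Blots probed for p53 and AMPKα; inputs checked for BRD4, p53 and AMPKα.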

inhibition [5]: Active
IC50 [6]: 3270 nM
inhibition [7]: Active
inhibition [11]: Active
inhibition [12]: Active
IC50 [13]: 1620 nM
inhibition [14]: Active
inhibition [16]: Active
inhibition [19]: Active
inhibition [22]: Active
SMILES: Cc1cc(-c2nc3sc4c(c3c(=O)[nH]2)CCN(C)C4)cc(C)c1O
Activity [1]: inactive
Activity [2]: Active
Activity [3]: Active
Activity [4]: Active
Activity [8]: Non-Toxic
Activity [9]: Active
Activity [10]: Active
Activity [15]: Active
Activity [17]: Active
Activity [18]: Active
Activity [20]: inactive
Activity [21]: Active
Activity [23]: inactive
